Source: ChEMBL document CHEMBL1129426, “5-Lipoxygenase inhibitors: synthesis and structure-activity relationships of a series of 1-aryl-2H,4H-tetrahydro-1,2,4-triazin-3-ones” (J Med Chem, 1996)

How the values were obtained:
[1] = target: T1, Polyunsaturated fatty acid 5-lipoxygenase (Rattus norvegicus, UniProt P12527); experiment: Inhibition of 5-lipoxygenase catalysis in rat basophilic leukemia (RBL) cells by measuring 5-HETE product formation; type: cell-based, RBL-1
T1 sequence (P12527 whole entry): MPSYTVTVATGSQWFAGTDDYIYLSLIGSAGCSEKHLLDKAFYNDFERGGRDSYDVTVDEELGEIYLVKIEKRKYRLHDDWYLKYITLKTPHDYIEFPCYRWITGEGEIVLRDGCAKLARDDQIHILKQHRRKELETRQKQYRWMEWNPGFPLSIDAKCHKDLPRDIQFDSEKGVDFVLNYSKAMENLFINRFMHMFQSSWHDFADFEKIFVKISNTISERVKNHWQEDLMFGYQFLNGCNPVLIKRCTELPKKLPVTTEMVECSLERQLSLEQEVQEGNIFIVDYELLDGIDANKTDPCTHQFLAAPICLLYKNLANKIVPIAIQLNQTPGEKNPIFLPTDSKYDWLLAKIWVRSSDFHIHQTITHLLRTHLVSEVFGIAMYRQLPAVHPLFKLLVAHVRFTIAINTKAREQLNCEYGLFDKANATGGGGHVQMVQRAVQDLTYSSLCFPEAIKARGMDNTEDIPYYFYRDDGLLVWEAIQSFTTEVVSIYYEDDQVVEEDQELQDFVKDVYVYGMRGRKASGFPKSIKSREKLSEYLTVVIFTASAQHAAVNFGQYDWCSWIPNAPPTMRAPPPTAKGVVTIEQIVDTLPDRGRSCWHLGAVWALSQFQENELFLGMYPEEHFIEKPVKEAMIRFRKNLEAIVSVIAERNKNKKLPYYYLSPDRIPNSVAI
In short: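 Crude 20000g supernatant from sonicated rat basophilic leukemia cells used as 5-LO source; 5-HETE product formation measured.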

[2] = Plasma Cmax in rat (PO dose); type: ADME, organism-based; design: route oral
In short: (§1)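 Rats dosed by oral gavage at 200 µmol/kg. Tail-vein blood drawn at about 1 h intervals; plasma analysed by HPLC. Mean of data from two animals.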

[3] = Plasma Tmax in rat (PO dose); type: ADME, organism-based; in short: as §1
Rattus norvegicus [4] = experiment: In vivo inhibition of rat anaphylaxis leukotriene formation from peritoneal fluids, 1 hr after an oral dose of 200 uM/Kg; type: functional
In short: (§2)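 Rats given 200 µmol/kg orally 1 h before antibody-antigen challenge inducing peritoneal leukotriene biosynthesis; LTE4 in peritoneal fluid measured. Mean of eight rats; percent inhibition versus control group mean; significance by one-way ANOVA with Tukey's multiple comparison.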

[5] = target: T2, Polyunsaturated fatty acid 5-lipoxygenase (Homo sapiens, UniProt P09917); experiment: In vitro 5-lipoxygenase inhibitory activity against calcium ionophore (A23187) induced LTB4 formation in human whole blood.
T2 sequence (P09917 whole entry): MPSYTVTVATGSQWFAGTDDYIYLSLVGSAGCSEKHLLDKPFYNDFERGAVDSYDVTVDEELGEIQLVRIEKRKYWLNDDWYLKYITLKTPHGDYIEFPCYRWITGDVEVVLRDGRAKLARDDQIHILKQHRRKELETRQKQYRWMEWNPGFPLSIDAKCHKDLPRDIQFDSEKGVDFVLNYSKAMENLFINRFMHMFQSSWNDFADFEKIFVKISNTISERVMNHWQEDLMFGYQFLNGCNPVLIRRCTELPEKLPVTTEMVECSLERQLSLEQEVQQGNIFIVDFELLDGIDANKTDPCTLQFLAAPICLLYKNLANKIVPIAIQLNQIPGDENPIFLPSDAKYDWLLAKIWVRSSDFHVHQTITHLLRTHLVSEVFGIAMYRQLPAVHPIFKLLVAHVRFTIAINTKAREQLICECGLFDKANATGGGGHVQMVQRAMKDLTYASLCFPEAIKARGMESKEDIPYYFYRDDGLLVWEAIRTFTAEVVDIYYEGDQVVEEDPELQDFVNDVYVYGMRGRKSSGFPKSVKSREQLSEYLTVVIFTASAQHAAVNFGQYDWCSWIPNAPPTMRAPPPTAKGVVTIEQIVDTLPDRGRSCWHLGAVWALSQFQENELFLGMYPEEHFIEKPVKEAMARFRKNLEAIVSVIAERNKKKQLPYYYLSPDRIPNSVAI

Rattus norvegicus [6] = experiment: In vivo inhibition of rat anaphylaxis LTE4 leukotriene formation from peritoneal fluids, 1 hr after an oral dose of 200 uM/kg; type: functional; in short: as §2

O=C1NCCN(c2cccc(Cl)n2)N1
IC50 [1]: 5.6 µM
Cmax [2]: 122 µM
Tmax [3]: 2 h
ED50 (Rattus norvegicus [4]): 16 mg/kg
IC50 [5]: 4.8 µM

O=C1NN(c2ccccc2)CCN1Cc1ccccc1
IC50 [1]: 8.3 µM

O=C1NCCN(c2ccccn2)N1
Cmax [2]: 184 µM
Tmax [3]: 1 h
ED50 (Rattus norvegicus [4]): 8 mg/kg
IC50 [5]: 8.6 µM

CON1C(=O)NN(c2ccccc2)CC1C (stereo not given)
IC50 [1]: 22 µM

O=C1NCCN(c2cccc(-c3cccs3)n2)N1
IC50 [1]: 8.2 µM
IC50 [5]: 37 µM

O=C1NCCN(c2cccc(-c3ccccn3)n2)N1
IC50 [1]: 6 µM
IC50 [5]: > 50 µM

O=C1NCCN(c2cnc3ccccc3c2)N1
IC50 [1]: 32 µM
Cmax [2]: 58 µM
Tmax [3]: 1 h

CC1CN(c2cccc(-c3cccs3)c2)NC(=O)N1 (stereo not given)
IC50 [1]: 2.8 µM
Cmax [2]: 1 µM
Tmax [3]: 4 h
IC50 [5]: 5.5 µM

CC1CN(c2cccc(Br)c2)NC(=O)N1 (stereo not given)
IC50 [1]: 2.6 µM
Cmax [2]: 26 µM
Tmax [3]: 7.2 h
Inhibition (Rattus norvegicus [6]): 54%
IC50 [5]: 5.2 µM

O=C1NCCN(c2nc3ccccc3o2)N1
IC50 [1]: 32 µM

O=C1NCCN(c2cccc(F)n2)N1
IC50 [1]: 9.1 µM
IC50 [5]: 3 µM

Cc1cccc(N2CCNC(=O)N2)c1
Cmax [2]: 98 µM
Tmax [3]: 1.1 h
ED50 (Rattus norvegicus [4]): 18 mg/kg
IC50 [5]: 2 µM

CN1CCN(c2ccccc2)NC1=O
IC50 [1]: 32 µM

CC1CN(c2cccc(F)n2)NC(=O)N1 (stereo not given)
IC50 [1]: 6.6 µM
IC50 [5]: 6 µM

CCC1CN(c2ccccc2)NC(=O)N1 (stereo not given)
Cmax [2]: 59 µM
Tmax [3]: 1.2 h
ED50 (Rattus norvegicus [4]): 24 mg/kg
IC50 [5]: 3.8 µM

O=C1NCCN(c2ccnc3cc(Cl)ccc23)N1
IC50 [1]: 32 µM
Cmax [2]: 85 µM
Tmax [3]: 4 h

CCN1CCN(c2ccccc2)NC1=O
IC50 [1]: 32 µM

Cc1cc(C)cc(N2CCNC(=O)N2)c1
Cmax [2]: 20 µM
Tmax [3]: 4 h
Inhibition (Rattus norvegicus [6]): 46%

CSc1cccc(N2CCNC(=O)N2)c1
Cmax [2]: 26 µM
Tmax [3]: 1 h
Inhibition (Rattus norvegicus [6]): 73%
IC50 [5]: 2.2 µM

O=C1NCCN(c2cccc(-c3ccccn3)c2)N1
IC50 [1]: 30 µM

CCc1cccc(N2CCNC(=O)N2)c1
Cmax [2]: 32 µM
Tmax [3]: 1.1 h
ED50 (Rattus norvegicus [4]): 24 mg/kg

O=C1NCCN(c2cccc(C(F)(F)F)c2)N1
Cmax [2]: 24 µM
Tmax [3]: 4.1 h
Inhibition (Rattus norvegicus [6]): 40%

O=C1NCCN(c2cccc(Br)c2)N1
Cmax [2]: 35 µM
Tmax [3]: 4.2 h
Inhibition (Rattus norvegicus [6]): 46%

COc1cccc(N2CCNC(=O)N2)c1
IC50 [1]: 47 µM
Cmax [2]: 72 µM
Tmax [3]: 1.2 h
Inhibition (Rattus norvegicus [6]): 44%

O=C1NCCN(c2cc(F)cc(F)c2)N1
IC50 [1]: 8.9 µM
Cmax [2]: 64 µM
Tmax [3]: 2 h
Inhibition (Rattus norvegicus [6]): 59%
IC50 [5]: 4.6 µM

COc1cccc(N2CCNC(=O)N2)n1
IC50 [1]: 9.5 µM
Cmax [2]: 101 µM
Tmax [3]: 1 h
Inhibition (Rattus norvegicus [6]): 26%
IC50 [5]: 3.5 µM

Nc1cccc(N2CCNC(=O)N2)c1
IC50 [1]: 178 µM
Cmax [2]: 95 µM
Tmax [3]: 1.1 h

O=C1NCCN(c2ccncc2)N1
IC50 [1]: 32 µM

Cc1cccc(N2CC(C)NC(=O)N2)c1 (stereo not given)
IC50 [1]: 1.3 µM
Cmax [2]: 44 µM
Tmax [3]: 2.2 h
Inhibition (Rattus norvegicus [6]): 43%

O=C1NCCN(c2cccnc2)N1
IC50 [1]: 32 µM

CC1CN(c2cccc(Cl)c2)NC(=O)N1 (stereo not given)
IC50 [1]: 2.7 µM
Cmax [2]: 31 µM
Tmax [3]: 4 h
Inhibition (Rattus norvegicus [6]): 40%
IC50 [5]: 2.7 µM

CC1CN(c2ccccc2)NC(=O)N1O (stereo not given)
IC50 [1]: 6 µM
IC50 [5]: 13 µM

CC1CN(c2cccc(Br)n2)NC(=O)N1 (stereo not given)
Cmax [2]: 21 µM
Tmax [3]: 2 h
Inhibition (Rattus norvegicus [6]): 57%
IC50 [5]: 3.1 µM

O=C1NCCN(c2cccc(O)c2)N1
IC50 [1]: 32 µM

CC1CN(c2cccc(Cl)c2)NC(=O)N1O (stereo not given)
IC50 [5]: 3.6 µM

Cc1cccc(N2CC(C)NC(=O)N2)n1 (stereo not given)
IC50 [1]: 3.8 µM
Cmax [2]: 125 µM
Tmax [3]: 1 h
IC50 [5]: 1.7 µM

O=C1NCCN(c2cccc(F)c2)N1
Cmax [2]: 108 µM
Tmax [3]: 1 h
Inhibition (Rattus norvegicus [6]): 38%

COc1cccc(N2CC(C)NC(=O)N2)n1 (stereo not given)
IC50 [1]: 5.5 µM
Cmax [2]: 85 µM
Tmax [3]: 1 h
IC50 [5]: 7.1 µM

O=C1NCCN(c2nc3ccccc3s2)N1
IC50 [1]: 32 µM
Cmax [2]: 123 µM
Tmax [3]: 2 h

O=C1NCCN(c2cccc(-c3cccs3)c2)N1
IC50 [1]: 2.1 µM
Cmax [2]: 3 µM
Tmax [3]: 1 h
IC50 [5]: 8.8 µM

O=C1NCCN(c2cccc(OCc3ccccc3)c2)N1
IC50 [1]: 1.1 µM
Cmax [2]: 2.5 µM
Tmax [3]: 1 h
Inhibition (Rattus norvegicus [6]): 14%
IC50 [5]: 0.2 µM

CCCCC1CN(c2ccccc2)NC(=O)N1 (stereo not given)
IC50 [1]: 1.5 µM
Cmax [2]: 8 µM
Tmax [3]: 1 h
Inhibition (Rattus norvegicus [6]): 42%

O=C1NCCN(c2cccc([N+](=O)[O-])c2)N1
IC50 [1]: 49 µM
Cmax [2]: 62 µM
Tmax [3]: 2 h

CC1CN(c2cccc(F)c2)NC(=O)N1 (stereo not given)
IC50 [1]: 6.3 µM
Cmax [2]: 70.2 µM
Tmax [3]: 7.2 h
Inhibition (Rattus norvegicus [6]): 60%
IC50 [5]: 1.8 µM

COCCOCC1CN(c2ccccc2)NC(=O)N1 (stereo not given)
IC50 [1]: 14 µM
IC50 [5]: 24 µM

Cc1ccc(N2CCNC(=O)N2)cc1
IC50 [1]: 300 µM
Cmax [2]: 105 µM
Tmax [3]: 1.1 h

O=C1NCCN(c2cccc(-c3ccsc3)c2)N1
IC50 [1]: 4.9 µM
Cmax [2]: 2 µM
Tmax [3]: 1 h
IC50 [5]: 5.3 µM

O=C1NCCN(c2cccc(-c3ccncc3)c2)N1
IC50 [1]: 30 µM

Cc1cccc(N2CC(C)N(O)C(=O)N2)c1 (stereo not given)
IC50 [1]: 8.4 µM
IC50 [5]: 4.8 µM
